How the values were obtained:
[1] = Antiplatelet activity in rabbit platelet rich plasma assessed as inhibition rate of ADP-induced platelet aggregation at 200 uM after 5 mins by aggregometry; type: functional; settings: Oryctolagus cuniculus
How it was run: (§1)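 Rabbit platelet-rich plasma obtained by centrifuging blood at 1000 rpm for 5 min. Platelet-poor plasma (3000 rpm, 15 min) served as the reference. Platelets were adjusted to 3×10¹¹/L. PRP was mixed with compound at final levels 400, 200, 100 or 50 and incubated at 37 °C for 5 min before aggregation was read. IC50 was derived by linear regression.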

[2] = Antiplatelet activity in rabbit platelet rich plasma assessed as inhibition rate of ADP-induced platelet aggregation at 100 uM after 5 mins by aggregometry; type: functional; settings: Oryctolagus cuniculus; how it was run: as §1
[3] = Antiplatelet activity in rabbit platelet rich plasma assessed as inhibition rate of ADP-induced platelet aggregation at 50 uM after 5 mins by aggregometry; type: functional; settings: Oryctolagus cuniculus; how it was run: as §1
[4] = Antiplatelet activity in rabbit platelet rich plasma assessed as inhibition of ADP-induced platelet aggregation after 5 mins by aggregometry; type: functional; settings: Oryctolagus cuniculus; how it was run: as §1
ECV-304 [5] = test: Protection against H2O2-induced toxicity in human ECV304 cells assessed as proliferation rate at 100 uM pretreated for 24 hrs before H2O2 challenge measured after 12 hrs by MTT assay; type: functional; settings: read-out: Activity
How it was run: (§2)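 ECV-304 cells were seeded at 6×10³/well and grown to confluence. Cells were pretreated 24 h with compound in DMSO (final ≤0.05%), then given H2O2 (150) for 12 h at 37 °C, 5% CO2. MTT (5 mg/mL) was added for 4 h, formazan dissolved in DMSO, and A570 read. Proliferation rate = [OD(compd)−OD(H2O2)]/[OD(control)−OD(H2O2)]×100%. EC50 was calculated from proliferation rates by formula.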

ECV-304 [6] = test: Protection against H2O2-induced toxicity in human ECV304 cells assessed as proliferation rate at 50 uM pretreated for 24 hrs before H2O2 challenge measured after 12 hrs by MTT assay; type: functional; settings: read-out: Activity; how it was run: as §2
ECV-304 [7] = test: Protection against H2O2-induced toxicity in human ECV304 cells assessed as proliferation rate at 25 uM pretreated for 24 hrs before H2O2 challenge measured after 12 hrs by MTT assay; type: functional; settings: read-out: Activity; how it was run: as §2
ECV-304 [8] = test: Protection against H2O2-induced toxicity in human ECV304 cells assessed as proliferation rate at 12.5 uM pretreated for 24 hrs before H2O2 challenge measured after 12 hrs by MTT assay; type: functional; settings: read-out: Activity; how it was run: as §2
ECV-304 [9] = test: Protection against H2O2-induced toxicity in human ECV304 cells assessed as proliferation rate pretreated for 24 hrs before H2O2 challenge measured after 12 hrs by MTT assay; type: functional, cell-based; how it was run: as §2
[10] = Antiplatelet activity in rabbit platelet rich plasma assessed as inhibition rate of ADP-induced platelet aggregation at 400 uM after 5 mins by aggregometry; type: functional; settings: Oryctolagus cuniculus; how it was run: as §1
ECV-304 [11] = test: Ratio of Ligustrazine EC50 to compound EC50 for protection against H2O2-induced toxicity in human ECV304 cells pretreated for 24 hrs before H2O2 challenge measured after 12 hrs by MTT assay

SMILES	inhibition at 200 µM [1] [%]	inhibition at 100 µM [2] [%]	inhibition at 50 µM [3] [%]	IC50 [4] [µM]	growth at 100 µM (ECV-304 [5]) [%]	growth at 50 µM (ECV-304 [6]) [%]	growth at 25 µM (ECV-304 [7]) [%]	growth at 12.5 µM (ECV-304 [8]) [%]	EC50 (ECV-304 [9]) [mM]	inhibition at 400 µM [10] [%]	EC50 ratio (TMP/compound) (ECV-304 [11])
Cc1nc(C)c(COc2ccc(/C=C/C(=O)O)cc2O)nc1C	60	11.8	3.46	176	170	157	131	15.3	0.046	87	
Cc1nc(C)c(COc2ccc(/C=C/C(=O)O)cc2)nc1C	29	13.4	18.8	1400	46.6	90.4	2.01	-55	0.086	27.6	
CCOC(=O)/C=C/c1cccc(OC)c1OCc1nc(C)c(C)nc1C	12.5	10.5	6.97	> 2000		16.6	58.7	-92.5	3.04	28.1	
COc1cc(/C=C/C(=O)O)ccc1OCc1nc(C)c(C)nc1C	51.9	47	17.5	157	-19.6	-17.8	-22.4	-12.5	0.295	73.2	
CCOC(=O)/C=C/c1ccc(OCc2nc(C)c(C)nc2C)c(OC)c1	40.2	36.9	26.2	449	70.2	50.9	43.5	29.5	0.109	49.5	
COc1cc(/C=C/C(=O)O)cc(OC)c1OCc1nc(C)c(C)nc1C	47.3	41	33	182	-132	-95.9	-33.8	-74.6	3.53	64.3	
CCOC(=O)/C=C/c1cccc(OCc2nc(C)c(C)nc2C)c1	34.8	29.4	14.5	628		278	-180	-1.52	4.33	43	
Cc1nc(C)c(COc2cccc(/C=C/C(=O)O)c2)nc1C	57.2	46.6	30	161	175	473	378	306	0.02	60.8	30
Cc1nc(C)c(COc2c(Br)cc(Br)cc2/C=C/C(=O)O)nc1C	33.1	20	18.1	1310	-24.8	48.5	4.21	-22.3	0.155	37.4	
CCOC(=O)/C=C/c1cc(Br)cc(Br)c1OCc1nc(C)c(C)nc1C	15.8	13.5	9.8	> 2000		73.9	-6.88	-25.7	1.59	16.1	
COc1cccc(/C=C/C(=O)O)c1OCc1nc(C)c(C)nc1C	28.4	26.1	8.97	522		50.3	-0.71	-164	3.59	47.6	
O=C(O)/C=C/c1ccc(Cn2ccnc2)cc1 [OZAGREL]	45.4	27.3	23.3	360						55.3	
CCOC(=O)/C=C/c1cc(OC)c(OCc2nc(C)c(C)nc2C)c(OC)c1	38.5	35	31	631	-180	-94.2	-81.9	-31.1	2.31	48.1	
Cc1nc(C)c(C)nc1C [LIGUSTRAZINE]					42.8	22.1	12.7	10.4	0.6		
Cc1nc(C)c(COc2ccccc2/C=C/C(=O)O)nc1C	70.2	62.3	46.1	54	-34.6	237	370	183	0.499	76.8	
CCOC(=O)/C=C/c1ccc(OCc2nc(C)c(C)nc2C)cc1	15.5	11.9	9.8	> 2000	-7.56	-6.36	-10.8	-1.79	0.206	22.7	
CCOC(=O)/C=C/c1cc(Cl)ccc1OCc1nc(C)c(C)nc1C	14.5	11.3	7.66	> 2000		-186	-94.4	-0.46	16.9	18.7	
Cc1nc(C)c(COc2ccc(Cl)cc2/C=C/C(=O)O)nc1C	45.6	38.4	24.7	1050		-153	-44	-98.3	9.3	67	
CCOC(=O)/C=C/c1ccccc1OCc1nc(C)c(C)nc1C	33.4	30.1	16.4	502		327	-109	-1.24	1.54	48.1	
CCOC(=O)/C=C/c1cc(Br)c(OCc2nc(C)c(C)nc2C)c(Br)c1	16.3	10.7	6.77	> 2000		66.1	57	-130	1.97	20.7	
Cc1nc(C)c(COc2c(Br)cc(/C=C/C(=O)O)cc2Br)nc1C	38.6	62.8	5.3	1290	-85.8	-113	-104	-83.8	3.28	55.4	
CCOC(=O)/C=C/c1ccc(OCc2nc(C)c(C)nc2C)c(O)c1	25.7	23	13.9	1380	37.3	10.3	-8.45	-18.7	0.139	41.8	
